# Bioassay records (PubChem BioAssay)
# An excerpt weighted towards active compounds, which were near 1.4% of everything screened.
# HDAC3 inh – human HDAC3 inhibition | O15379 | recombinant HDAC3, fluorogenic peptide/trypsin coupled, fluorescence | inhibition, % at 8.3 µM | hit rate 0.15% among 320,000; in the data active = inhibition above about 26%, passing the limit was not always enough
# Target sequence (O15379 whole entry, looked up): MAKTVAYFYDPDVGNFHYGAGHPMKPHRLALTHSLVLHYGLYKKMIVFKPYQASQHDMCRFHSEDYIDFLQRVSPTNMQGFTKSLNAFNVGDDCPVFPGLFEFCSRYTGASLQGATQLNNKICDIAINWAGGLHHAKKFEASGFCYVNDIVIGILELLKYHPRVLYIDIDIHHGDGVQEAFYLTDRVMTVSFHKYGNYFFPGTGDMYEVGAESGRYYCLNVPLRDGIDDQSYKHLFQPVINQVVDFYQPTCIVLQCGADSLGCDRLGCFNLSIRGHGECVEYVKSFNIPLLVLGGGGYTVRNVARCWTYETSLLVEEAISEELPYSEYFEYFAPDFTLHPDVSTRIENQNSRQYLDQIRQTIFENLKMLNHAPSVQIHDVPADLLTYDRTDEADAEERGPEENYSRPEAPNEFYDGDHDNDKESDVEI
# Tb MetRS inh – blocks T. brucei methionyl-tRNA synthetase activity. purified T. brucei MetRS, ATP depletion, Kinase-Glo luminescence. inhibition, % at 11.9 µM. hit rate 0.4% among 360,000;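 active = inhibition above a per-plate cutoff of the control wells' mean inhibition plus 3 SD, cut at about 5.5% in these data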;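 also: 0% = DMSO wells median and 100% = median of wells with control inhibitor compound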
#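 Material – parasite MetRS enzyme · Medium – HEPES-MgCl2-KCl buffer plus DTT, spermine, BSA, pyrophosphatase · Reagent – ATP, methionine and E. coli bulk tRNA substrates · Times – 15 min enzyme-compound preincubation, 2 h reaction, 10 min detection, 25 °C · Measured by – luminescence of leftover ATP · Evaluation – percent inhibition relative to median high and low control wells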
# IDE act – activators of human insulin-degrading enzyme in cells | P14735 | HEK cells, FAbeta-B cleavage, fluorescence polarization; 0% vehicle, 100% cell-free pure enzyme wells | activation, % at 5.96 µM | hit rate 0.073% among 340,000 | AID 493087;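 active = activation above the mean of all tested compounds plus 3 SD, set per screening campaign, cut at about 17% in these data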
# Efflux pump inh – antifungal efflux pump inhibition, Nile Red retention; S. cerevisiae Candida pump triplex; inhibition, % at 10 µM; hit rate 0.44% among 330,000;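 active = plate passing quality check with inhibition over a set limit, or well fluorescence over plate mean plus 4 SD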;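 also: Nile Red retained in pooled yeast measured as flow cytometry median fluorescence; 0% = buffer negative control and 100% = Enniatin B positive control; higher means more Nile Red kept so more efflux inhibition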
# Yeast superoxide – lowers age-related superoxide in aged yeast cells. S. cerevisiae aged cells, superoxide DHE fluorescence; active compounds read low. superoxide response (% of plate mean), % at 10 µM. hit rate 0.18% among 330,000. AID 2690;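 active = superoxide response under a set limit, about three screen SD below normal, cut at about 65% in these data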;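 also: yeast aged for seven days with compound at 30 °C before DHE staining; 100% = average MFI of all compound-treated wells on the plate with controls excluded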
# IDE inh – cellular human IDE inhibition. HEK cells, FAbetaB cleavage, fluorescence polarization. inhibition, % at 5.59 µM. hit rate 0.41% among 320,000. AID 434962;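 active = percent inhibition above the average of all tested compounds plus 3 SD, set per screening campaign, cut at about 16% in these data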;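 also: IDE supplied by intact live HEK cells; FP after avidin binding of uncleaved biotin substrate so inhibition keeps polarization high; 0% = DMSO wells and 100% = 60 µM reference IDE inhibitor Ii1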
# Superoxide pick – yeast aging superoxide inhibition, cherry pick confirmation; shares compounds with Yeast superoxide; S. cerevisiae aging, superoxide DHE fluorescence; active compounds read low; superoxide response (% of plate), % at 10 µM; hit rate 1% among 850; AID 434994;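 active = superoxide signal below 65% of the plate average of sample wells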;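 also: cells aged with compound for 7 days at 30 degrees C before staining; 100% equals mean DHE fluorescence of all compound wells on the plate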
# DHE fluor count – DHE fluorescence interference, counter-screen artifact; S. cerevisiae BY4741, flow cytometry; active compounds read low; fluorescence response, % at 10 µM; 850 tested, under 10 active; shares compounds with Yeast superoxide; AID 435000;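 active = fluorescence response below 15%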;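 also: percent of the mean fluorescence averaged over all compound wells on the plate; lower means stronger quenching of DHE signal or ROS scavenging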
# * marks the source's active call; other numbers are inactive results; nt = no result given.
SMILES,HDAC3 inh,Tb MetRS inh,IDE act,Efflux pump inh,Yeast superoxide,IDE inh,Superoxide pick,DHE fluor count
Cc1[nH]nc(SCC(=O)NCc2ccc(Cl)cc2)c1[N+](=O)[O-],3,0,-2,0,119,4,nt,nt
COc1ccc(/C=N/NC(=O)CNC(=O)C2COc3ccccc3O2)cc1OC (stereo unspecified),2,0,-1,0,107,-2,nt,nt
CC(C)(C)OC(=O)NCCCC[C@H](NC(=O)c1[nH]cnc1C(=O)N[C@@H](Cc1ccccc1)C(=O)OCc1ccccc1)C(=O)OC(C)(C)C,38*,0,4,0,85,5,nt,nt
COC(=O)/C(=C\c1ccc([N+](=O)[O-])o1)NC(=O)c1ccccc1,-1,0,-2,0,92,0,nt,nt
COc1cc(NC(=O)CSc2nc3[nH]ncc3c(=O)n2-c2ccccc2C)cc(OC)c1OC,0,-1,4,0,86,4,nt,nt
Oc1ccc(C[C@H]2CN([C@@H](Cc3cccc(O)c3)CN3CCC[C@@H]3CN3C(=S)NC[C@@H]3Cc3ccccc3)C(=S)N2CC2CCCCC2)cc1,nt,0,nt,nt,nt,nt,nt,nt
CCCCCCCCSc1nnc(-c2ccc(OC)cc2)o1,nt,-1,2,0,87,2,103,93
CC(C)Cc1nnc(NC(=O)C2CCN(C(=O)c3ccc(F)cc3)CC2)s1,nt,0,-2,0,101,1,nt,nt
O=C(NCCSc1ccc(Br)cc1)c1ccc2nc[nH]c2c1,-6,1,20*,0,96,2,nt,nt
Cc1c2ccccc2cc[n+]1CCCS(=O)(=O)[O-],0,0,-2,0,79,-2,nt,nt
CC[n+]1c(/C=C/c2ccc(OC(C)=O)c(OC)c2)ccc2ccccc21,4,-1,-4,0,104,nt,nt,nt
N#C/C(C(N)=O)=C1/CCCN1Cc1ccccc1,10,0,nt,0,97,7,nt,nt
Cn1cccc1/C=N/n1c(-c2ccccc2)n[nH]c1=S,2,-2,0,0,84,2,nt,nt
COc1cccc(NS(=O)(=O)c2c(C)cc(C)cc2C)c1,7,0,4,0,98,-4,95,92
O=C(COc1ccccc1F)Nc1nnc(-c2ccncc2)s1,-13,0,8,0,55*,5,115,108
O=C(O)c1ccc(CN2C[C@@H](CO)O[C@@H](n3cnc4c(NCc5ccc(F)cc5)ncnc43)C2)cc1,nt,0,nt,nt,nt,nt,nt,nt
O=C1NC(Cc2ccc(O)cc2)c2nc3ccccc3c(=O)n2-c2ncccc21 (stereo unspecified),nt,-1,nt,nt,nt,nt,nt,nt
Cc1ccc(NC(=O)CSc2ccc(-c3ccccn3)nn2)cc1F,2,0,-2,0,113,-1,110,98
CCOC(=O)c1cnc2cc(-c3ccc(Br)cc3)nn2c1C,-5,-1,0,0,96,5,114,114
CCC(C)(C)c1ccc(OCCCC[n+]2cccc(C)c2)c(C(C)(C)CC)c1,nt,-1,9,nt,nt,nt,121,107
S=C(c1cn(Cc2ccc(Br)cc2)c2ccccc12)N1CCOCC1,-1,-1,4,-1,86,-5,nt,nt
COc1ccccc1-c1cnc(C(O)c2ccc(Cl)c(Cl)c2)[nH]1 (stereo unspecified),nt,1,nt,nt,nt,nt,nt,nt
CCNC(=S)N(CCc1ccc(S(N)(=O)=O)cc1)C1CC(=O)N(c2ccccc2)C1=O (stereo unspecified),2,-1,5,0,97,2,nt,nt
CCOc1ncccc1C(=O)N1CCN(c2cccc(C)c2C)CC1,nt,-1,-1,nt,nt,nt,114,107
CC(=O)c1ccc(N2CCN(C(=O)c3ccc(Br)cc3)CC2)c(F)c1,-3,-1,-5,0,88,-1,90,109
SMILES,HDAC3 inh,Tb MetRS inh,IDE act,Efflux pump inh,Yeast superoxide,IDE inh,Superoxide pick,DHE fluor count
C=CCN1C(=O)[C@@H]2Cc3c([nH]c4ccccc34)C(c3cc(OC)c(OC)c(OC)c3)N2C1=S (stereo partly specified),4,0,-67,0,107,15,nt,nt
O=C(CSc1nc(-c2ccccc2)nn1C(=O)c1ccccc1)Nc1cccc([N+](=O)[O-])c1,41*,18*,9,0,102,-9,nt,nt
COc1ccc(C(C)=NNS(=O)(=O)c2ccc(C)cc2)cc1OC,nt,0,nt,nt,nt,nt,nt,nt
COc1cc(C(=O)O/N=C2/C=C(C)C(=O)C=C2C)cc(OC)c1OC,35*,2,-4,0,110,-8,nt,nt
COc1ccc(C2CC(=O)N3CN(c4ccc(C)c(Cl)c4)CSC3=C2C#N)cc1OC (stereo unspecified),43*,1,-11,0,90,4,nt,nt
O=S(=O)(c1ccc(Cl)s1)N1CCC(Cc2ccccc2)CC1,7,0,-4,0,62*,1,106,103
COc1ccc(C2(C(=O)NCCc3ccccc3)CCCC2)cc1OC,-1,0,3,1,47*,-5,108,93
COc1ccc(CC(=O)Nc2c3c(nn2-c2ccccc2C)CS(=O)C3)cc1 (stereo unspecified),-3,0,4,0,75,4,nt,nt
O=C(Nc1nc(-c2nc3ccccc3s2)cs1)c1ccc(S(=O)(=O)N2CCOCC2)cc1,0,-1,4,0,80,3,nt,nt
O=C1CC(N2CCN(S(=O)(=O)c3ccccc3F)CC2)C(=O)N1c1ccc(F)cc1F (stereo unspecified),1,0,0,0,65*,3,109,89
O=C(NNc1nc(=O)c2cccnc2s1)c1ccccc1O,6,0,1,0,50*,1,99,112
CSc1nc(=S)c2[nH]c(=S)[nH]c2[nH]1,36*,0,-14,0,95,nt,nt,nt
COc1cc(C2C(C#N)=C(N)Oc3cc4c(cc32)OCO4)cc(OC)c1OC (stereo unspecified),-2,1,0,0,98,6,nt,nt
O=C(Nc1ccc(Br)cc1)c1cccc(S(=O)(=O)Nc2ccccn2)c1,nt,0,6,0,122,-2,nt,nt
O=C(NO)c1ccc(OC(F)F)cc1,73*,0,-5,0,113,5,nt,nt
Cc1cc(C)n2nc(C(=O)OCC(=O)NCc3ccccc3)nc2n1,0,0,1,0,91,1,nt,nt
O=c1c2ccccc2ncn1Cc1ccccc1,8,-1,5,0,57*,0,98,95
COc1ccccc1CCC(=O)Nc1cccc(S(=O)(=O)N2CCOCC2)c1,-5,0,4,0,108,1,nt,nt
O=c1[nH]c2ccccc2cc1CN(Cc1cccnc1)S(=O)(=O)c1ccc(Cl)cc1,2,-1,4,0,65*,0,121,104
